Data on 4 compounds can be found in ChEMBL document CHEMBL2440047, “Design, synthesis, and structure-activity relationships of azolylmethylpyrroloquinolines as nonsteroidal aromatase inhibitors” (J Med Chem, 2013).

In the first data set the target is T1, Aromatase (Homo sapiens, UniProt P11511).
T1 sequence (P11511 whole entry): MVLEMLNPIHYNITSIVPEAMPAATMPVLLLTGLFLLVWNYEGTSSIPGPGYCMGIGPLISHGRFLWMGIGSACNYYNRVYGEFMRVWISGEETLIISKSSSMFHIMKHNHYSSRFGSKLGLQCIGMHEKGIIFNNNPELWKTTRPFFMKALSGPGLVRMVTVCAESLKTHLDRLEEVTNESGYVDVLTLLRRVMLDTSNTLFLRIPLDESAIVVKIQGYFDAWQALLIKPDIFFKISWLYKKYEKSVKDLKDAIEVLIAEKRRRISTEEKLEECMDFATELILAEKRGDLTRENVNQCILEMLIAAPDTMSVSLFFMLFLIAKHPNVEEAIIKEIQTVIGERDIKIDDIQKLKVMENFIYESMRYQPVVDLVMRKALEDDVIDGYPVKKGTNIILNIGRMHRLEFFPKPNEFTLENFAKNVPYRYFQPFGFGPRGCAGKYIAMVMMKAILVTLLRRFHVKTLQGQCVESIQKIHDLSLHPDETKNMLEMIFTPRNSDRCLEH
In words: Inhibition of aromatase in human H295R cells using [1beta-3H(N)]-androst-4-ene-3,17-dione as substrate assessed as residual activity at 1 uM after 24 hrs by tritiated water release assay.
Conditions: not given; call rule not given here
Regarding `COc1ccc(-c2cc(C(=O)O)c3ccc4[nH]ccc4c3n2)cc1`, the activity at 1 µM turned out to be 10.6%.

The test system of another data set is MCF7. The experiment in a line: Growth inhibition of estrogen-sensitive human MCF7 cells after 72 hrs by MTT assay. It counts as functional. The settings on record: MCF7, 72 h. A digest of the protocol: (§1)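 Cells were seeded at 8x10^3 per well and left 18 h at 37 °C, 5% CO2, then exposed 72 h to compound at several concentrations from 10 mM DMSO stocks (final DMSO ≤0.25%). Jurkat, RS4;11 and SEM were grown in RPMI-1640; H295R in DMEM-F12 with 2% FBS plus insulin-transferrin-selenium. Viability read by MTT.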
Consider `Cc1cc(CO)c2ccc3[nH]ccc3c2n1`, for which it took 5.7 µM to inhibit growth by half (GI50).

For `CCOC(=O)c1cc(-c2ccccc2)nc2c1ccc1c2ccn1CC`, the GI50 (as a rule, the concentration giving 50% growth inhibition) turned out to be 18.5 µM.

`COc1cccc(-c2cc(=O)c3ccc4[nH]ccc4c3[nH]2)c1` registered a GI50 of 0.81 µM.

Tested on in a further data set: not listed separately
The experiment in a line: Growth inhibition of non-estrogen-sensitive human RS4:11 cells after 72 hrs by MTT assay. It counts as functional. The settings on record: RS4-11, 72 h. In short, it runs like this:
as §1
For orientation: Formazan colour is commonly taken as a measure of viable cells.
In the case of `COc1cccc(-c2cc(=O)c3ccc4[nH]ccc4c3[nH]2)c1`, growth was halved (GI50) at 25 µM.

In the next data set the target is T1, Aromatase. In words: Inhibition of CYP19 in human H295R cells using [1beta-3H(N)]-androst-4-ene-3,17-dione at 10 uM after 24 hrs by tritiated water release assay. It counts as cell-based.
Conditions: not given
A digest of the protocol: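 Cells were then incubated 2 h with 0.5 µM [1β-3H(N)]-androst-4-ene-3,17-dione. Read-out is tritiated water release, expressed as % of untreated cells. Means ± SEM of two independent experiments, each in triplicate.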
`Cc1cc(CO)c2ccc3[nH]ccc3c2n1`: the “inhibition (INH)” value was “Not Active”.

In the case of `COc1ccc(-c2cc(C(=O)O)c3ccc4[nH]ccc4c3n2)cc1`, the “inhibition (INH)” value was “Not Active”.

On to `CCOC(=O)c1cc(-c2ccccc2)nc2c1ccc1c2ccn1CC`, for which the “inhibition (INH)” value is “Not Active”.

A further data set concerns IGROV-1. In words: Growth inhibition of estrogen-sensitive human IGROV1 cells after 72 hrs by MTT assay. It counts as functional. The note with it: IGROV-1, 72 h. A digest of the protocol:
as §1
Turning to `COc1cccc(-c2cc(=O)c3ccc4[nH]ccc4c3[nH]2)c1`, the GI50 is 0.92 µM.

Tested on in the next data set: not listed separately
In words: Growth inhibition of non-estrogen-sensitive human SEM cells after 72 hrs by MTT assay. It counts as functional.
Conditions: not given
In short, it runs like this:
as §1
As for `Cc1cc(CO)c2ccc3[nH]ccc3c2n1`, the GI50 was determined as 16.2 µM.

`CCOC(=O)c1cc(-c2ccccc2)nc2c1ccc1c2ccn1CC` displayed a GI50 of 13 µM.

As for `COc1cccc(-c2cc(=O)c3ccc4[nH]ccc4c3[nH]2)c1`, halving of growth (GI50) required 35 µM.

Another data set deals with OVCAR-3. The experiment in a line: Growth inhibition of estrogen-sensitive human OVCAR3 cells after 72 hrs by MTT assay. The settings on record: OVCAR-3, 72 h. It counts as functional. In short, it runs like this: as §1
Regarding `COc1cccc(-c2cc(=O)c3ccc4[nH]ccc4c3[nH]2)c1`, the GI50 turned out to be 0.39 µM.

The test system of another data set is HeLa. The experiment in a line: Growth inhibition of non-estrogen-sensitive human HeLa cells after 72 hrs by MTT assay.
Conditions: not given
It counts as functional. A digest of the protocol: as §1
For the compound `COc1cccc(-c2cc(=O)c3ccc4[nH]ccc4c3[nH]2)c1`, growth was halved (GI50) at 38.4 µM.

The subject of a further data set is Jurkat. The experiment in a line: Growth inhibition of non-estrogen-sensitive human Jurkat cells after 72 hrs by MTT assay.
Conditions: not given
Format: functional. A digest of the protocol:
as §1
`COc1cccc(-c2cc(=O)c3ccc4[nH]ccc4c3[nH]2)c1` yielded a GI50 of 21.2 µM.

The test system of a further data set is NCI-H295R. In words: Growth inhibition of estrogen-sensitive human NCI-H295R cells after 72 hrs by MTT assay. It counts as functional.
Conditions: not given
A digest of the protocol:
as §1
The compound `COc1cccc(-c2cc(=O)c3ccc4[nH]ccc4c3[nH]2)c1` registered a GI50 of 0.7 µM.

A further data set has as its system HT-29. The experiment in a line: Growth inhibition of non-estrogen-sensitive human HT-29 cells after 72 hrs by MTT assay. It counts as functional. The settings on record: HT-29, 72 h. A digest of the protocol:
as §1
Compound `CCOC(=O)c1cc(-c2ccccc2)nc2c1ccc1c2ccn1CC` came in with a GI50 of 4.3 µM.

As to `COc1cccc(-c2cc(=O)c3ccc4[nH]ccc4c3[nH]2)c1`, growth was halved (GI50) at 17.7 µM.

The target of another data set is T1, Aromatase. In words: Inhibition of aromatase (unknown origin) using 7-methoxy-4-trifluoromethylcoumarin as substrate after 30 mins by fluorimetric analysis.
Conditions: not given
In short, it runs like this: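 Recombinant CYP19 from a high-throughput screening kit, with 7-methoxy-4-trifluoromethylcoumarin as substrate. Enzyme/substrate mix was then added for 30 min at 37 °C before stop reagent. Fluorescence read at λex 410 / λem 530 nm. IC50 given as mean ± SEM of three independent experiments run in duplicate.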
`Cc1cc(CO)c2ccc3[nH]ccc3c2n1`: the IC50 (usually the concentration that inhibits the measured activity by half) came out at 4.15 µM.

Take `COc1ccc(-c2cc(C(=O)O)c3ccc4[nH]ccc4c3n2)cc1`: the IC50 is > 10 µM.

`CCOC(=O)c1cc(-c2ccccc2)nc2c1ccc1c2ccn1CC`: the IC50 is > 10 µM.

The compound `COc1cccc(-c2cc(=O)c3ccc4[nH]ccc4c3[nH]2)c1` showed an IC50 of 0.59 µM.
